Among the data in ChEMBL document CHEMBL3526018, “Metabolites of PPI-2458, a selective, irreversible inhibitor of methionine aminopeptidase-2: structure determination and in vivo activity” (Drug Metab Dispos, 2013) are Activity, inhibition and Retention_time values, retold here.

The target in series [1] is Methionine aminopeptidase 2 (Homo sapiens) (UniProt P50579). Put plainly: Inhibition of human MetAP2 assessed as remaining enzyme activity after 8 hrs. Further details: concentration or dose not given beside the values. The method in brief:
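The hMetAP2 assay follows the fraction of active enzyme remaining during an 8 h incubation with inhibitor, relative to an enzyme-only control.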

The test system of series [2] is Rattus norvegicus. Put plainly: Inhibition of MetAP2 level in Sprague-Dawley rat lymph nodes assessed as free enzyme level at 0.3 mg/kg, po by ELISA. Also on record: dose 0.3 mg/kg. It counts as functional, organism-based. The method in brief: (§1)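 Male Sprague-Dawley rats (200-225 g, n=3 per group) were dosed once IV at 0.3 mg/kg or PO at 0.3 or 3.0 mg/kg, in 11% HPCD in water. Blood, liver, lung, thymus and pooled non-mesenteric lymph nodes were taken at ~24 h and lysed or homogenized with NP-40. Free MetAP2 was measured by ELISA and expressed as % of vehicle.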
(In general: In an ELISA, binding on a coated surface is turned into a signal by an enzyme label.)

Series [3] relates to Liver microsome. Put plainly: Retention time in dog liver microsomes treated with at 5 mM PPI-2458 by LC/MS analysis. It counts as ADME, Canis lupus familiaris. The conditions noted are these: 5000 µM. A digest of the protocol:
(§2)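 Liver microsomes (pooled male/female) in 100 mM KPO4 pH 7.4 with PPI-2458 (5 mM stock), pre-incubated 5 min at 37°C, then 10 mM NADPH added; 20 min at 37°C with shaking. Time-zero and no-NADPH controls. Quenched with CH3CN; supernatant dried and redissolved in water. Analysed by LC-MS, ESI+ full scan 300–800 amu, C18 column, 10→50% B gradient.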
Background: Liver microsomes are vesicles of endoplasmic reticulum, rich in cytochrome P450 enzymes.

Series [4] is described as follows: Retention time in mouse liver microsomes treated with at 5 mM PPI-2458 by LC/MS analysis. The conditions noted are these: 5000 µM. Type of series: ADME. A digest of the protocol: as §2
For series [5], the system named is Rattus norvegicus. Put plainly: Inhibition of MetAP2 level in Sprague-Dawley rat lymph nodes assessed as free enzyme level at 3 mg/kg, po by ELISA. It counts as functional, organism-based. Further details: dose 3 mg/kg. A digest of the protocol: as §1
The subject of series [6] is Rattus norvegicus. Put plainly: Inhibition of MetAP2 level in Sprague-Dawley rat lymph nodes assessed as free enzyme level at 0.3 mg/kg, iv by ELISA. Further details: dose 0.3 mg/kg. It counts as functional, organism-based. The method in brief: as §1
The test system of series [7] is Liver microsome. Put plainly: Retention time in human liver microsomes treated with at 5 mM PPI-2458 by LC/MS analysis. Type of series: ADME. The conditions noted are these: 5000 µM. The method in brief:
as §2

Series [8] in a line: Retention time in monkey liver microsomes treated with at 5 mM PPI-2458 by LC/MS analysis. Type of series: ADME, Macaca mulatta. The conditions noted are these: rhesus monkey, 5000 µM. A digest of the protocol: as §2
The test system of series [9] is Rattus norvegicus. Put plainly: Inhibition of MetAP2 level in Sprague-Dawley rat whole blood assessed as free enzyme level at 0.3 mg/kg, po by ELISA. It counts as functional, organism-based. Also on record: dose 0.3 mg/kg. The method in brief:
as §1

In series [10] the test system is Rattus norvegicus. Put plainly: Inhibition of MetAP2 level in Sprague-Dawley rat liver assessed as free enzyme level at 0.3 mg/kg, iv by ELISA. It counts as functional, organism-based. Also on record: dose 0.3 mg/kg. The method in brief:
as §1

For series [11], the system named is Rattus norvegicus. Put plainly: Inhibition of MetAP2 level in Sprague-Dawley rat thymus assessed as free enzyme level at 3 mg/kg, po by ELISA. Type of series: functional, organism-based. Also on record: dose 3 mg/kg. A digest of the protocol:
as §1

In series [12] the test system is Rattus norvegicus. Put plainly: Inhibition of MetAP2 level in Sprague-Dawley rat liver assessed as free enzyme level at 3 mg/kg, po by ELISA. It counts as functional, organism-based. Also on record: dose 3 mg/kg. A digest of the protocol:
as §1

The test system of series [13] is Rattus norvegicus. Put plainly: Inhibition of MetAP2 level in Sprague-Dawley rat liver assessed as free enzyme level at 0.3 mg/kg, po by ELISA. Further details: dose 0.3 mg/kg. Type of series: functional, organism-based. The method in brief:
as §1

Series [14] deals with Rattus norvegicus. Put plainly: Inhibition of MetAP2 level in Sprague-Dawley rat lung assessed as free enzyme level at 0.3 mg/kg, iv by ELISA. It counts as functional, organism-based. Also on record: dose 0.3 mg/kg. The method in brief:
as §1

In series [15] the test system is Rattus norvegicus. Put plainly: Inhibition of MetAP2 level in Sprague-Dawley rat whole blood assessed as free enzyme level at 3 mg/kg, po by ELISA. It counts as functional, organism-based. Further details: dose 3 mg/kg. A digest of the protocol:
as §1

In series [16] the test system is Rattus norvegicus. Put plainly: Inhibition of MetAP2 level in Sprague-Dawley rat lung assessed as free enzyme level at 0.3 mg/kg, po by ELISA. It counts as functional, organism-based. Further details: dose 0.3 mg/kg. A digest of the protocol:
as §1

Series [17] concerns Liver microsome. Put plainly: Retention time in rat liver microsomes treated with at 5 mM PPI-2458 by LC/MS analysis. It counts as ADME. The conditions noted are these: 5000 µM. A digest of the protocol: as §2
The target in series [18] is Methionine aminopeptidase 2 (Homo sapiens) (UniProt P50579). Put plainly: Inhibition of human MetAP2 activity after end of experiment. Also on record: scale not given: the % may be the effect or the level left.
Series [19] has as its system Rattus norvegicus. Put plainly: Inhibition of MetAP2 level in Sprague-Dawley rat thymus assessed as free enzyme level at 0.3 mg/kg, po by ELISA. Type of series: functional, organism-based. Also on record: dose 0.3 mg/kg. The method in brief:
as §1

For series [20], the system named is Rattus norvegicus. Put plainly: Inhibition of MetAP2 level in Sprague-Dawley rat whole blood assessed as free enzyme level at 0.3 mg/kg, iv by ELISA. Type of series: functional, organism-based. Further details: dose 0.3 mg/kg. The method in brief:
as §1

In series [21] the test system is Rattus norvegicus. Put plainly: Inhibition of MetAP2 level in Sprague-Dawley rat lung assessed as free enzyme level at 3 mg/kg, po by ELISA. Further details: dose 3 mg/kg. Type of series: functional, organism-based. A digest of the protocol:
as §1

In series [22] the test system is Rattus norvegicus. Put plainly: Inhibition of MetAP2 level in Sprague-Dawley rat thymus assessed as free enzyme level at 0.3 mg/kg, iv by ELISA. Type of series: functional, organism-based. Further details: dose 0.3 mg/kg. The method in brief: as §1

Activity calls are given as the source filed them. The rule behind the calls is not given here.

Methionine aminopeptidase 2 (Homo sapiens), sequence (P50579 2-478 limits assumed): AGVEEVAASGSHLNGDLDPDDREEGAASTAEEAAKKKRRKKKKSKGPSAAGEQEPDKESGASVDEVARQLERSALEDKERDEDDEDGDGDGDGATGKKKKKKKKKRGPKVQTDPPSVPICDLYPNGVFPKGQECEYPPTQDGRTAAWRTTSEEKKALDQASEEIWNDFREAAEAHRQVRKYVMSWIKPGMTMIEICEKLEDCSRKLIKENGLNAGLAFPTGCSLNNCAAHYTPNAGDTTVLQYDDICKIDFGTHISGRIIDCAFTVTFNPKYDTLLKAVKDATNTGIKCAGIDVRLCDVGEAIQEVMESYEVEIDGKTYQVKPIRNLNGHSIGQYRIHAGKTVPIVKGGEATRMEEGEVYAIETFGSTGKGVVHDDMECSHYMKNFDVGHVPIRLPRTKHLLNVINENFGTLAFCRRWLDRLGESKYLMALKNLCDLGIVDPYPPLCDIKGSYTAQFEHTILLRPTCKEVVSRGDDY

`CO[C@@H]1[C@H](OC(=O)N[C@@H](C(N)=O)C(C)(C)O)CC[C@]2(CO2)[C@H]1[C@@]1(C)O[C@@H]1C[C@@H]1OC1(C)C`: the Activity in series [1] came to 39%.
Regarding `CO[C@@H]1[C@H](OC(=O)N[C@@H](C(N)=O)C(C)C)CC[C@]2(CO2)[C@H]1[C@@]1(C)O[C@@H]1C/C=C(\C)CO`, the inhibition entry in series [2], in series [9], in [13], in series [16] and in [19] was “inactive” each time. Moreover, the Activity in [1] worked out at 9%; in series [18], 90%. In addition, the Retention_time in [3], in [4], in [7], in [8] and in [17] was 17.6 min in each case. The inhibition entry in series [5], in [6], in series [10], in series [11], in series [12] and in series [14] was “Active” in each case. The inhibition entry in series [15], in series [20], in [21] and in [22] was “Active” throughout.
With `CO[C@@H]1[C@H](OC(=O)N[C@@H](C(N)=O)C(C)C)CC[C@]2(CO2)[C@H]1[C@@]1(C)O[C@@H]1CCC(C)(C)O`, in [1], the Activity amounted to 90%.
On to `CO[C@@H]1[C@H](OC(=O)N[C@@H](C(N)=O)C(C)C)CC[C@]2(CO2)[C@H]1[C@@]1(C)O[C@@H]1C[C@H]1OC1(C)C`, for which the inhibition entry in series [2], in [9], in series [13], in series [16] and in series [19] was “inactive” throughout. The Activity was found to be 10% in [1] and 90% in series [18]. Besides, the Retention_time in [3], in series [4], in series [7], in series [8] and in series [17] was 20.8 min each time. In addition, the inhibition result in series [5], in series [6], in series [10], in series [11], in series [12] and in series [14] was “Active” each time. Also, the inhibition entry in series [15], in series [20], in [21] and in series [22] was “Active” each time.
Consider `CO[C@@H]1[C@H](OC(=O)N[C@@H](C(N)=O)C(C)C)CC[C@]2(CO2)[C@H]1[C@@]1(C)O[C@@H]1C[C@@H]1OC1(C)C`, for which the inhibition result in series [2], in series [9], in series [13], in [16] and in series [19] was “inactive” throughout. The Activity came to 58% in series [1] and 40% in series [18]. Also, the Retention_time in series [3], in series [4], in series [7], in series [8] and in [17] was 20.1 min throughout. Moreover, the inhibition result in series [5], in series [6], in series [10], in series [11], in series [12] and in series [14] was “Active” throughout. In addition, the inhibition entry in [15], in [20], in series [21] and in series [22] was “Active” in each case.
Take `CO[C@@H]1[C@H](OC(=O)N[C@@H](C(N)=O)C(C)(C)O)CC[C@]2(CO2)[C@H]1[C@@]1(C)O[C@@H]1C[C@H]1OC1(C)C`: the Activity in [1] stood at 6%.
As for `CO[C@@H]1[C@H](OC(=O)N[C@@H](C(N)=O)C(C)(C)O)CC[C@]2(CO2)[C@H]1[C@@]1(C)O[C@@H]1CC=C(C)C`, the inhibition entry in series [2], in [5], in [6], in series [9], in [10] and in series [11] was “Active” throughout. Further, the inhibition entry in series [12], in series [13], in [14], in series [15], in series [16] and in [19] was “Active” in each case. Further, the inhibition entry in series [20], in series [21] and in series [22] was “Active” throughout. The Activity in series [1] came out at 1%. For the same molecule, the Retention_time in series [3], in series [4], in series [7], in [8] and in series [17] was 26.7 min each time.
